We go through six molecules from ChEMBL document CHEMBL3102736, “Synthesis and evaluation of cytotoxic activities of new guanidines derived from carbazoles” (Bioorg Med Chem Lett, 2014).

The source made the active and inactive calls. No cut-off for these calls is given here.

Test [1] deals with KB. Briefly: Cytotoxicity against human KB cells at 10^-6 M after 72 hrs by MTS assay. In kind it is functional. The method, boiled down: (§1)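 KB and MRC5-SV2 cells grown in D-MEM with 10% fetal calf serum and antibiotics under 5% CO2. Seeded at 650–2000 cells/well and dosed 24 h later at 10^-6 or 10^-5 M from DMSO (1% final). After 72 h, MTS added for 3 h at 37 °C, then A490 read. % inhibition = (1 − OD treated/OD control) × 100.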
On the technique in general: Tetrazolium assays rely on reduction of a dye to a coloured formazan, in cell work by metabolically active cells.

The subject of test [2] is KB. As to the kind of experiment: Cytotoxicity against human KB cells at 10^-5 M after 72 hrs by MTS assay. In kind it is functional. The method, boiled down:
as §1

The test system of test [3] is DNA. As to the kind of experiment: Binding affinity to calf thymus DNA at 10^-4 M by fluorescence assay. The settings on record: Bos taurus. The test is classed as nucleic-acid assay. Put shortly:
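Fluorescence titration at 37 °C in 0.01 M Tris, pH 7.4. Compound working solution at 10^-4 M (diluted from a 10^-2 M DMSO stock); calf thymus DNA added at increasing levels across 25–100 µg/mL. Excitation at 290 nm, emission recorded over 330–390 nm.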

For test [4], the system named is MRC5. As to the kind of experiment: Cytotoxicity against human MRC5 cells at 10^-5 M after 72 hrs by MTS assay. The test is classed as functional, cell-based. The method, boiled down: as §1
For test [5], the system named is PC-3. Briefly: Cytotoxicity against human PC3 cells at 10^-5 M after 72 hrs by MTS assay. In kind it is functional, cell-based. Put shortly:
(§2)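 HCT116, MCF7 and PC3 cells grown in RPMI with 10% fetal calf serum and antibiotics under 5% CO2. Seeded at 650–2000 cells/well and dosed 24 h later at 10^-6 or 10^-5 M from DMSO (1% final). After 72 h, MTS added for 3 h at 37 °C, then A490 read. % inhibition = (1 − OD treated/OD control) × 100.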

The test system of a further test is HL-60. As to the kind of experiment: Cytotoxicity against human HL60 cells after 72 hrs by MTS assay. In kind it is functional, cell-based. The settings on record: HL-60, 72 h. Put shortly: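 HL60 cells cultured in supplemented RPMI (10% fetal calf serum) under 5% CO2. Seeded at 650–2000 cells/well and treated 24 h later with compound from DMSO (1% final), 0.5 nM–10 µM. After 72 h, MTS added for 3 h at 37 °C, then A490 read. IC50 taken as 50% inhibition of proliferation; separate duplicate experiments.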

Test [6] relates to PC-3. Briefly: Cytotoxicity against human PC3 cells at 10^-6 M after 72 hrs by MTS assay. In kind it is functional, cell-based. The method, boiled down: as §2
The test system of test [7] is MCF7. As to the kind of experiment: Cytotoxicity against human MCF7 cells at 10^-6 M after 72 hrs by MTS assay. In kind it is functional, cell-based. Put shortly:
as §2

Test [8] concerns MCF7. Briefly: Cytotoxicity against human MCF7 cells at 10^-5 M after 72 hrs by MTS assay. The test is classed as functional, cell-based. The method, boiled down: as §2
Test [9] concerns HCT-116. Briefly: Cytotoxicity against human HCT116 cells at 10^-6 M after 72 hrs by MTS assay. In kind it is functional, cell-based. The method, boiled down: as §2
In test [10] the test system is HCT-116. Briefly: Cytotoxicity against human HCT116 cells at 10^-5 M after 72 hrs by MTS assay. The test is classed as functional, cell-based. The method, boiled down: as §2
Test [11] relates to DNA. Briefly: Binding affinity to calf thymus DNA at 10^-4 M by UV-Visible spectrophotometry. The test is classed as nucleic-acid assay. The following applies: Bos taurus. The method, boiled down: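 Compound working solution at 10^-4 M (diluted from DMSO stock in 0.01 M Tris) in Tris buffer (0.01 M, pH 7.4) at 37 °C. UV-Vis absorption spectra (230–500 nm) recorded without and with calf thymus DNA at a fixed 100 µg/mL.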

Test [12] deals with MRC5. As to the kind of experiment: Cytotoxicity against human MRC5 cells at 10^-6 M after 72 hrs by MTS assay. The test is classed as functional, cell-based. The method, boiled down: as §1

In turn, `CCOC(=O)Oc1ccc2[nH]c3c(C)cc(N=C(N)N)c(C)c3c2c1` returned an inhibition at 1 µM in the test with KB [1] of 0%. The molecule further displayed an inhibition at 10 µM with KB [2] of 73%.
In the case of `CCCN/C(N)=N/c1cc(C)c2[nH]c3ccccc3c2c1C`, in the test on KB [1], the inhibition at 1 µM was found to be 18%. In the test with DNA [3], the result was Active. The same molecule gave an inhibition at 10 µM in the test with KB [2] of 91%.
In the test on KB [1], `CCCCN/C(N)=N/c1cc(C)c2[nH]c3ccccc3c2c1C` came in with an inhibition at 1 µM of 5%. Further, the outcome in the test on DNA [3] was Active. The same molecule came in with an inhibition at 10 µM in the test with KB [2] of 98%.
On to `CCC(CC)N/C(N)=N/c1cc(C)c2[nH]c3ccc(Br)cc3c2c1C`, for which the result in the test with MRC5 [4], in the test on PC-3 [5], in the test with DNA [3], with MCF7 [8], in the test with HCT-116 [10] and with DNA [11] was Active. Also, in the test on KB [1], the inhibition at 1 µM came out at 15%. In addition, in the test with HL-60, half-maximal inhibition (IC50) was put at 3.1 µM. In addition, the result in the test with PC-3 [6], with MCF7 [7], in the test with HCT-116 [9] and in the test with MRC5 [12] was inactive. In the test with KB [2], this molecule gave an inhibition at 10 µM of 100%.
In the test on KB [1], `Cc1cc(/N=C(\N)NC(C)(C)C)c(C)c2c1[nH]c1ccc(Br)cc12` showed an inhibition at 1 µM of 16%. This molecule also displayed a 50% inhibitory concentration (IC50) in the test on HL-60 of 4 µM. Further, in the test with DNA [3], the result was Active. In the test on KB [2], this molecule had an inhibition at 10 µM of 100%.
As to `CCCCN/C(N)=N/c1cc(C)c2[nH]c3ccc(Br)cc3c2c1C`, in the test with KB [1], at 1 µM the inhibition was 26%. In the test with HL-60, this molecule gave an IC50 of 3.5 µM. Moreover, the result with DNA [3] was Active. The molecule also came in with an inhibition at 10 µM in the test on KB [2] of 100%.

As a reminder, the inhibition is the relative decrease from the control value, in per cent. A low value points to a weak effect. One may read the IC50 as the point on the concentration scale where inhibition reaches its midpoint. A high value points to weaker potency.
